Activity calls are given as the source filed them.
Tests used:
Assay type in all cases: cell-based
[1] = biological target: Nuclear receptor subfamily 4 group A member 2 (Homo sapiens) (UniProt P43354); test: Modulation of full length human Nurr1 expressed in SKNBE(2) cells co-transfected with luciferase reporter plasmid harboring NurRE response element assessed as decrease in luciferase activity at 12.5 to 50 uM incubated for 18 hrs by luciferase reporter gene assay; details: SKNBE2, filed as modulator, dose 12.5-50 µM
Chain of Nuclear receptor subfamily 4 group A member 2 (Homo sapiens) (P43354 whole entry): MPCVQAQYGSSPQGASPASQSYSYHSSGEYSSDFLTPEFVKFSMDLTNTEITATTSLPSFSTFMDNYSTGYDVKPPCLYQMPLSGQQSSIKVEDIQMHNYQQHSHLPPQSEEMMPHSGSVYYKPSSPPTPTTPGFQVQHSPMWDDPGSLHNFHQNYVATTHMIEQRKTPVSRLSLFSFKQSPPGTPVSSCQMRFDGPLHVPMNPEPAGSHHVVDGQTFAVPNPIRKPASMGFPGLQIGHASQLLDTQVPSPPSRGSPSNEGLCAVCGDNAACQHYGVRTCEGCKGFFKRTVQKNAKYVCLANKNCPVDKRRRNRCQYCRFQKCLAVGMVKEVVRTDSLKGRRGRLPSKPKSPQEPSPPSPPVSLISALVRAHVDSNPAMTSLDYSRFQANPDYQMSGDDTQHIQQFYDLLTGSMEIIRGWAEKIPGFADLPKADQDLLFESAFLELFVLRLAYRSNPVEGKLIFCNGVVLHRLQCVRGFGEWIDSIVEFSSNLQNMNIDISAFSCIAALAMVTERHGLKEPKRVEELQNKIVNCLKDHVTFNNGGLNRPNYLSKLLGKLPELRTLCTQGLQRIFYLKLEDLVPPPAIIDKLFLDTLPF

[2] = biological target: Nuclear receptor subfamily 4 group A member 2 (Homo sapiens) (UniProt P43354); test: Modulation of full length human Nurr1 expressed in HEK293T cells co-transfected with RXRalpha and luciferase reporter plasmid harboring NurRE response element assessed as decrease in luciferase activity at 12.5 to 50 uM incubated for 18 hrs by luciferase reporter gene assay; details: filed as modulator, dose 12.5-50 µM
Procedure, shortened: (§1)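 Full-length Nurr1 plasmid, alone (2 μg) or 1 μg plus full-length RXRα (1 μg), cotransfected with 3xNBRE- or 3xNurRE-luciferase reporter (6 μg) using Lipofectamine 2000, 18 h. Cells replated at 10,000/well for 4 h. Four ligand concentrations, or vehicle (water, ethanol or DMSO), added in quadruplicate for 18 h. Luciferase read. Fold change vs vehicle, mean ± s.e.m., one-way ANOVA vs vehicle.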

[3] = biological target: Nuclear receptor subfamily 4 group A member 2 (Homo sapiens) (UniProt P43354); test: Modulation of full length human Nurr1 expressed in SKNBE(2) cells co-transfected with RXRalpha and luciferase reporter plasmid harboring NBRE response element assessed as decrease in luciferase activity at 12.5 to 50 uM incubated for 18 hrs by luciferase reporter gene assay; details: SKNBE2, filed as modulator, dose 12.5-50 µM
Procedure, shortened: (§2)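 SK-N-BE(2)-C cells were kept in 1:1 EMEM/F12 with 10% FBS at 37°C and 5% CO2. They were cotransfected with full-length Nurr1 (1 μg), full-length RXRα (1 μg) and 3xNBRE- or 3xNurRE-luc reporter (6 μg) for 18 h, replated at 10,000 cells/well for 4 h, and then treated with ligand or vehicle in quadruplicate for 18 h. The readout was luciferase luminescence as fold over vehicle, reported as mean ± s.e.m. (n=4) from 2 independent experiments, one-way ANOVA.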

[4] = tested on: HEK293T; test: Modulation of Gal4-fused VP16 expressed in HEK293T cells co-transfected with UAS repoter gene assessed as decrease in luciferase activity at 12.5 to 50 uM incubated for 18 hrs by luciferase reporter gene assay; details: Human alphaherpesvirus 2, filed as modulator, dose 12.5-50 µM
Procedure, shortened: (§3)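 Cells in 10-cm dishes were transfected with Gal4-VP16 expression plasmid (2 μg) plus 5xUAS-luciferase reporter (2 μg) for 18 h. They were replated at 10,000 cells/well for 4 h, then given ligand or vehicle (water, ethanol or DMSO) in quadruplicate for 18 h. Luciferase was read with Britelite Plus. Fold change is versus vehicle-treated cells, with one-way ANOVA versus vehicle.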

[5] = biological target: Nuclear receptor subfamily 4 group A member 2 (Homo sapiens) (UniProt P43354); test: Modulation of full length human Nurr1 expressed in PC12 cells co-transfected with luciferase reporter plasmid harboring NurRE response element at 12.5 to 50 uM incubated for 18 hrs by luciferase reporter gene assay; details: PC-12, dose 12.5-50 µM
Procedure, shortened: (§4)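 Here PC12 cells (FK-12 medium, 15% horse serum, 2.5% FBS, 37°C, 5% CO2) received full-length Nurr1 (2 μg) without RXRα, plus 3xNBRE- or 3xNurRE-luciferase reporter (6 μg), for 18 h. Cells were replated at 10,000/well for 4 h, then treated with ligand or vehicle in quadruplicate for 18 h. Luciferase luminescence was normalized to vehicle-treated cells. Results are mean ± s.e.m. (n=4) from 2 independent experiments, with one-way ANOVA against vehicle.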

[6] = tested on: SKNBE2; test: Modulation of Gal4-fused VP16 expressed in SKNBE(2) cells co-transfected with UAS repoter gene assessed as decrease in luciferase activity at 12.5 to 50 uM incubated for 18 hrs by luciferase reporter gene assay; details: Human alphaherpesvirus 2, filed as modulator, dose 12.5-50 µM; procedure, shortened: as §3
[7] = biological target: Nuclear receptor subfamily 4 group A member 2 (Homo sapiens) (UniProt P43354); test: Modulation of full length human Nurr1 expressed in SKNBE(2) cells co-transfected with luciferase reporter plasmid harboring NBRE response element assessed as decrease in luciferase activity at 12.5 to 50 uM incubated for 18 hrs by luciferase reporter gene assay; details: SKNBE2, filed as modulator, dose 12.5-50 µM
Procedure, shortened: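 Transfection of SK-N-BE(2)-C cells (1:1 EMEM/F12, 10% FBS, 37°C, 5% CO2) used full-length Nurr1 alone (2 μg, no RXRα) with 3xNBRE- or 3xNurRE-luciferase reporter (6 μg) for 18 h. Cells were replated at 10,000/well for 4 h, then exposed to ligand or vehicle in quadruplicate for 18 h. Luminescence was expressed as fold over vehicle, as mean ± s.e.m. (n=4) from 2 independent experiments, one-way ANOVA against vehicle.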

[8] = tested on: HEK-293T; test: Cytotoxicity in human HEK293T cells assessed as reduction in cell viability at 12.5 to 50 uM incubated for 18 hrs by Cell Titer-Glo assay; details: dose 12.5-50 µM
Procedure, shortened: (§5)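 Cells seeded at 1.5 million per 10-cm dish. Next day they were replated at 10,000 cells/well and rested 4 h. Ligand or vehicle (water, ethanol or DMSO, by ligand) was added in dose-response format in quadruplicate. After 18 h, viability was read by CellTiter-Glo luminescence. Data are mean ± s.e.m., generally representative of 2 independent experiments. One-way ANOVA versus vehicle.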

[9] = biological target: Nuclear receptor subfamily 4 group A member 2 (Homo sapiens) (UniProt P43354); test: Modulation of full length human Nurr1 expressed in HEK293T cells co-transfected with luciferase reporter plasmid harboring NBRE response element assessed as decrease in luciferase activity at 12.5 to 50 uM incubated for 18 hrs by luciferase reporter gene assay; details: filed as modulator, dose 12.5-50 µM; procedure, shortened: as §1
[10] = biological target: Nuclear receptor subfamily 4 group A member 2 (Homo sapiens) (UniProt P43354); test: Modulation of full length human Nurr1 expressed in HEK293T cells co-transfected with RXRalpha and luciferase reporter plasmid harboring NBRE response element assessed as decrease in luciferase activity at 12.5 to 50 uM incubated for 18 hrs by luciferase reporter gene assay; details: filed as modulator, dose 12.5-50 µM; procedure, shortened: as §1
[11] = biological target: Nuclear receptor subfamily 4 group A member 2 (Homo sapiens) (UniProt P43354); test: Modulation of full length human Nurr1 expressed in HEK293T cells co-transfected with RXRalpha and luciferase reporter plasmid harboring NBRE response element assessed as increase in luciferase activity at 12.5 to 50 uM incubated for 18 hrs by luciferase reporter gene assay; details: filed as modulator, dose 12.5-50 µM; procedure, shortened: as §1
[12] = biological target: Nuclear receptor subfamily 4 group A member 2 (Homo sapiens) (UniProt P43354); test: Modulation of full length human Nurr1 expressed in HEK293T cells co-transfected with luciferase reporter plasmid harboring NurRE response element assessed as decrease in luciferase activity at 12.5 to 50 uM incubated for 18 hrs by luciferase reporter gene assay; details: filed as modulator, dose 12.5-50 µM; procedure, shortened: as §1
[13] = tested on: SK-N-BE(2); test: Cytotoxicity in human SKNBE2 cells assessed as reduction in cell viability at 12.5 to 50 uM incubated for 18 hrs by Cell Titer-Glo assay; details: dose 12.5-50 µM; procedure, shortened: as §5
[14] = biological target: Nuclear receptor subfamily 4 group A member 2 (Homo sapiens) (UniProt P43354); test: Modulation of full length human Nurr1 expressed in PC12 cells co-transfected with RXRalpha and luciferase reporter plasmid harboring NurRE response element at 12.5 to 50 uM incubated for 18 hrs by luciferase reporter gene assay; details: PC-12, dose 12.5-50 µM
Procedure, shortened: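 PC12 cells were grown at 37°C and 5% CO2 in […] medium with 15% horse serum and 2.5% FBS. They were transfected with full-length Nurr1 (1 μg) plus full-length RXRα (1 μg) and 3xNBRE- or 3xNurRE-luciferase reporter (6 μg) for 18 h, then replated at 10,000 cells/well for 4 h. Ligand or vehicle (water, ethanol or DMSO) was added in quadruplicate for 18 h. Luminescence was read as fold change over vehicle. Results are mean ± s.e.m., n=4, from 2 independent experiments, analysed by one-way ANOVA against vehicle.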

[15] = tested on: PC-12; test: Cytotoxicity in rat PC-12 cells assessed as reduction in cell viability at 12.5 to 50 uM incubated for 18 hrs by Cell Titer-Glo assay; details: pc-12, 18 h, dose 12.5-50 µM; procedure, shortened: as §5
[16] = biological target: Nuclear receptor subfamily 4 group A member 2 (Homo sapiens) (UniProt P43354); test: Modulation of full length human Nurr1 expressed in PC12 cells co-transfected with luciferase reporter plasmid harboring NBRE response element at 12.5 to 50 uM incubated for 18 hrs by luciferase reporter gene assay; details: PC-12, dose 12.5-50 µM; procedure, shortened: as §4
[17] = tested on: PC-12; test: Modulation of Gal4-fused VP16 expressed in PC12 cells co-transfected with UAS repoter gene assessed as decrease in luciferase activity at 12.5 to 50 uM incubated for 18 hrs by luciferase reporter gene assay; details: Human alphaherpesvirus 2, filed as modulator, dose 12.5-50 µM; procedure, shortened: as §3
[18] = biological target: Nuclear receptor subfamily 4 group A member 2 (Homo sapiens) (UniProt P43354); test: Modulation of full length human Nurr1 expressed in SKNBE(2) cells co-transfected with RXRalpha and luciferase reporter plasmid harboring NurRE response element assessed as decrease in luciferase activity at 12.5 to 50 uM incubated for 18 hrs by luciferase reporter gene assay; details: SKNBE2, filed as modulator, dose 12.5-50 µM; procedure, shortened: as §2
[19] = biological target: Nuclear receptor subfamily 4 group A member 2 (Homo sapiens) (UniProt P43354); test: Modulation of full length human Nurr1 expressed in SKNBE(2) cells co-transfected with RXRalpha and luciferase reporter plasmid harboring NBRE response element assessed as increase in luciferase activity at 12.5 to 50 uM incubated for 18 hrs by luciferase reporter gene assay; details: SKNBE2, filed as modulator, dose 12.5-50 µM; procedure, shortened: as §2

Measured: Activity

Clc1ccc(C(c2c[nH]c3ccccc23)c2c[nH]c3ccccc23)cc1
inactive: [5] | [14] | [16]
Toxic: [8] | [13] | [15]
active: all other assays above
